Activity calls are given as the source filed them. The rule behind the calls is not given here.
What was measured:
[1] = biological target: T1, Glucose-dependent insulinotropic receptor (Homo sapiens) (UniProt Q8TDV5); experiment: Agonist activity at recombinant human GPR119 expressed in HEK293 cells assessed as increase in intracellular cAMP accumulation measured after 30 mins relative to oleoylethanolamide; format: functional, cell-based
T1 sequence (whole entry): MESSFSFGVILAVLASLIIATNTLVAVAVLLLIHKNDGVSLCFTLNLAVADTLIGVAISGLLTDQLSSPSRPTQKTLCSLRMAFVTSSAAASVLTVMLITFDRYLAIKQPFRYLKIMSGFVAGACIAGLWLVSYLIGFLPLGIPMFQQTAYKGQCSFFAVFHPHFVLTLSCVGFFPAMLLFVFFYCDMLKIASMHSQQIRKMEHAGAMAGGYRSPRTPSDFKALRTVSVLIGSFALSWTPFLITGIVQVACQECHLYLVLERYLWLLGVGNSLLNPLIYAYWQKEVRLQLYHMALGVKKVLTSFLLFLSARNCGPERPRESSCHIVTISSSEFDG

[2] = biological target: T2, Glucose-dependent insulinotropic receptor (Homo sapiens, UniProt Q8TDV5); experiment: Agonist activity at recombinant human GPR119 expressed in HEK293 cells assessed as increase in intracellular cAMP accumulation measured after 30 mins; format: functional, cell-based
T2 sequence (Q8TDV5 whole entry): T1 sequence (whole entry)

[3] = Stability in rat liver microsomes assessed as parent compound remaining at 5 uM measured after 1 hr; format: ADME, Microsome; details: read-out: Stability
Summary of the method: (§1)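 Compound at 5 μM incubated 1 hour with human or rat liver microsomes (0.2 mg/mL); percent of parent remaining reported.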

[4] = Stability in human liver microsomes assessed as parent compound remaining at 5 uM measured after 1 hr; format: ADME, Microsome; details: read-out: Stability; summary of the method: as §1
[5] = test system: Rattus norvegicus; experiment: Effect on plasma insulin level in Sprague-Dawley rat at 1 to 3 mg/kg, po measured after 16 hrs by ELISA; format: ADME, organism-based; details: in vivo
Summary of the method: (§2)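 Overnight-fasted 7-week-old Sprague-Dawley rats dosed by oral gavage; 16 h later glucose 1 g/kg given intraperitoneally. Tail-vein blood drawn before and at 10, 30, 60 min after loading; glucose followed up to 2 h. Plasma glucose by automatic analyzer, insulin by rat insulin ELISA; glucose AUC calculated.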

[6] = biological target: T3, Cytochrome P450 1A2 (Homo sapiens, UniProt P05177); experiment: Inhibition of CYP1A2 (unknown origin); format: ADME
T3 sequence (P05177 whole entry): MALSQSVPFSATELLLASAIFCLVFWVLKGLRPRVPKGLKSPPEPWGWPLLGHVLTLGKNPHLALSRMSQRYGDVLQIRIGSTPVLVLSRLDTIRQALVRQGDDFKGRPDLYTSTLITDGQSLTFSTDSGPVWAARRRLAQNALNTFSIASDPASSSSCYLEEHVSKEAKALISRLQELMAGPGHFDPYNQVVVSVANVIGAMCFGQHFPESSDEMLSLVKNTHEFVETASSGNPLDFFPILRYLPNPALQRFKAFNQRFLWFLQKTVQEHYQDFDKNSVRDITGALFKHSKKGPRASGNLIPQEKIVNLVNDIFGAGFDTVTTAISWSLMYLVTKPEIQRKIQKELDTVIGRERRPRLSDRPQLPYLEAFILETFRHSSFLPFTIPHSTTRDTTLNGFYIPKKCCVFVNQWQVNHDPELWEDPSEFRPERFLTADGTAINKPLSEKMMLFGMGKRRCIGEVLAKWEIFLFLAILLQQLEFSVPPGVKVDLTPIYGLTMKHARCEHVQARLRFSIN

[7] = biological target: Cytochrome P450 2D6 (Homo sapiens, UniProt P10635); experiment: Inhibition of CYP2D6 (unknown origin); format: ADME
Sequence of Cytochrome P450 2D6 (P10635 whole entry): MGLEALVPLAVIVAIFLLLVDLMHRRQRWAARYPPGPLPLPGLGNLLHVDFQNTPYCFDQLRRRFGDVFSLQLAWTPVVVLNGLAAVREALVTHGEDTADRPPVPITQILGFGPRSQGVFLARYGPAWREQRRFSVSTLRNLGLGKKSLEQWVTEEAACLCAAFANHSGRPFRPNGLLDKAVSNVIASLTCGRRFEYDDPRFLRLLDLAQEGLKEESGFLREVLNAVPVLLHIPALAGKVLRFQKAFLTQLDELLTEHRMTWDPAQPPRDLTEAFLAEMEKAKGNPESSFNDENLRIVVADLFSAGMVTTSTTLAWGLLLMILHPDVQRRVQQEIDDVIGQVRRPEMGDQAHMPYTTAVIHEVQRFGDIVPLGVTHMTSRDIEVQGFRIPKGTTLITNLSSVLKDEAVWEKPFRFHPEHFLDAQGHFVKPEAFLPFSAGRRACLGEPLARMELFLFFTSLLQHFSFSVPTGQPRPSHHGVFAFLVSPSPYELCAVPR

[8] = test system: Rattus norvegicus; experiment: Hypoglycemic activity in Sprague-Dawley rat assessed as reduction in plasma insulin level at 1 to 3 mg/kg, po treated for 16 hrs prior to glucose stimulation and measured up to 1 hr by ELISA; format: functional, organism-based; summary of the method: as §2
[9] = biological target: Cytochrome P450 2C9 (Homo sapiens, UniProt P11712); experiment: Inhibition of CYP2C9 (unknown origin); format: ADME
Sequence of Cytochrome P450 2C9 (P11712 whole entry): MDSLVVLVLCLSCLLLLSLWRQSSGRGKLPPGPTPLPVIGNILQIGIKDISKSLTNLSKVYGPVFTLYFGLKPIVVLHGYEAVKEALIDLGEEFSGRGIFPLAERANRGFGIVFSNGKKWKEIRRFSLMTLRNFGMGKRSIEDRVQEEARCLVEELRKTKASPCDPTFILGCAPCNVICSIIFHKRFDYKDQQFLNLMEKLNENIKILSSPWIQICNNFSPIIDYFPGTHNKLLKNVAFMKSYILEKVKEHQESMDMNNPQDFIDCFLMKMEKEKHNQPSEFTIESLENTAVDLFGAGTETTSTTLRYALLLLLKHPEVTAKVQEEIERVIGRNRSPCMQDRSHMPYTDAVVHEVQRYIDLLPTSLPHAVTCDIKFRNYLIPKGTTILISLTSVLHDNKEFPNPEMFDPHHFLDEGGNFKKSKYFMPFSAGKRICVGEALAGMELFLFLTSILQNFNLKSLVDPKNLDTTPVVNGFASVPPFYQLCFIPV

[10] = test system: Rattus norvegicus; experiment: Hypoglycemic activity in Sprague-Dawley rat assessed as reduction in plasma glucose AUC at 1 mg/kg, po treated for 16 hrs prior to glucose stimulation and measured up to 2 hrs by IPGTT relative to control; format: functional; set-up: scale not given: the % may be the effect or the level left; summary of the method: as §2
[11] = Terminal half life in Sprague-Dawley rat at 1 mg/kg, iv; format: ADME, organism-based; details: in vivo, read-out: beta t1/2 (converted)
Summary of the method: (§3)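 Sprague-Dawley rats given 1 mg/kg intravenously or 3 mg/kg orally; t1/2β, CL, Vdss and MRT from IV dosing, oral bioavailability from PO dosing.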

[12] = biological target: Cytochrome P450 3A4 (Homo sapiens, UniProt P08684); experiment: Inhibition of CYP3A4 (unknown origin); format: ADME
Sequence of Cytochrome P450 3A4 (P08684 whole entry): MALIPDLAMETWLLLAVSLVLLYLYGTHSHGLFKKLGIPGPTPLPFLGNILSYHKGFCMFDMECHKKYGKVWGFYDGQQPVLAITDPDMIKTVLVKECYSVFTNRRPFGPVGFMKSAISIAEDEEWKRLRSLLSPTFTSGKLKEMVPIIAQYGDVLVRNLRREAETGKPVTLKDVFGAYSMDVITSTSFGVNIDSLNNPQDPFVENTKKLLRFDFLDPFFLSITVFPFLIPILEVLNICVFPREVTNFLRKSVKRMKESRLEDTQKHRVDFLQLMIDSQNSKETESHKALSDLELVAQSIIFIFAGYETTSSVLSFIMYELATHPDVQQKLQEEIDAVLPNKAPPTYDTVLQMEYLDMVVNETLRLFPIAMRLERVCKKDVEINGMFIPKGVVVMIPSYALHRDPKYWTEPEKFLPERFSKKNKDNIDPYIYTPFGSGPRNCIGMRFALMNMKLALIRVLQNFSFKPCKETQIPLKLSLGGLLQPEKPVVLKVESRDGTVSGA

[13] = biological target: Cytochrome P450 2C19 (Homo sapiens, UniProt P33261); experiment: Inhibition of CYP2C19 (unknown origin); format: ADME
Sequence of Cytochrome P450 2C19 (P33261 whole entry): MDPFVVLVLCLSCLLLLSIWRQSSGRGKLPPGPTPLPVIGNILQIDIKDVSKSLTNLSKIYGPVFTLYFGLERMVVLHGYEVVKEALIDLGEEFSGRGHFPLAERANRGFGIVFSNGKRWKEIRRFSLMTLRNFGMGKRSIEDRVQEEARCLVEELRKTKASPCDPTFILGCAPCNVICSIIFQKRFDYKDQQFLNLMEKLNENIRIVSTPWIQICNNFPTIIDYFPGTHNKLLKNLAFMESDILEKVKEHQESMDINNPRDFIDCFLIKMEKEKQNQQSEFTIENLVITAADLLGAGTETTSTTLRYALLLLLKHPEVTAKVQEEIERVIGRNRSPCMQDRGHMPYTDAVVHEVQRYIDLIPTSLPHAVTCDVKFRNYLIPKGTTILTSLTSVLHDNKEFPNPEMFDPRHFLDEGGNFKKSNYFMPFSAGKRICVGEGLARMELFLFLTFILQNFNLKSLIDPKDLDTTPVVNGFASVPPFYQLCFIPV

[14] = test system: Rattus norvegicus; experiment: Effect on plasma glucose level in Sprague-Dawley rat at 1 to 3 mg/kg, po measured after 16 hrs; format: ADME, organism-based; details: in vivo; summary of the method: as §2
[15] = biological target: T4, Cytochrome P450 2C8 (Homo sapiens, UniProt P10632); experiment: Inhibition of CYP2C8 (unknown origin); format: ADME
T4 sequence (P10632 whole entry): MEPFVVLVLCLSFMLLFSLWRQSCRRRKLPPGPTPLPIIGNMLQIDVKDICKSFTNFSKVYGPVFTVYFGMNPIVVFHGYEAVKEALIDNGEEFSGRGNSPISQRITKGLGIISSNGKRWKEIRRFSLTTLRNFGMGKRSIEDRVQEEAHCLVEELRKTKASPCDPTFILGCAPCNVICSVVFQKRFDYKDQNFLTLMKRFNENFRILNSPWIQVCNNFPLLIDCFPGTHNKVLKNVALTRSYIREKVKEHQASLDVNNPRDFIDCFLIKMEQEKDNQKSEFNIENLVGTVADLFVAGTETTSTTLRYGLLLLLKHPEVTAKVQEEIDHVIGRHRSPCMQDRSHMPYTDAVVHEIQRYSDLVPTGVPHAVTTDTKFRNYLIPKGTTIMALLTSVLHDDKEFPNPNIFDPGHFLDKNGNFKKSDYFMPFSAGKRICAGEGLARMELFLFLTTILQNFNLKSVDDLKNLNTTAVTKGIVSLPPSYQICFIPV

[16] = Volume of distribution at steady state in Sprague-Dawley rat at 1 mg/kg, iv; format: ADME, organism-based; details: in vivo, read-out: Vdss; summary of the method: as §3
[17] = test system: Rattus norvegicus; experiment: Hypoglycemic activity in Sprague-Dawley rat assessed as reduction in plasma glucose level at 1 to 3 mg/kg, po treated for 16 hrs prior to glucose stimulation and measured up to 2 hrs by IPGTT; format: functional, organism-based; summary of the method: as §2
[18] = MRT in Sprague-Dawley rat at 1 mg/kg, iv; format: ADME, organism-based; details: in vivo; summary of the method: as §3
[19] = Clearance in Sprague-Dawley rat at 1 mg/kg, iv; format: ADME, organism-based; details: in vivo; summary of the method: as §3
[20] = test system: Rattus norvegicus; experiment: Hypoglycemic activity in Sprague-Dawley rat assessed as reduction in plasma glucose AUC at 3 mg/kg, po treated for 16 hrs prior to glucose stimulation and measured up to 2 hrs by IPGTT relative to control; format: functional; set-up: scale not given: the % may be the effect or the level left; summary of the method: as §2
[21] = Oral bioavailability in Sprague-Dawley rat at 3 mg/kg; format: ADME, organism-based; details: in vivo; summary of the method: as §3
[22] = Protein binding in rat plasma; format: ADME, cell-free; details: read-out: PPB (converted)
[23] = Protein binding in human plasma; format: ADME, cell-free; details: read-out: PPB (converted)

| SMILES | %max [1] | EC50 [2] | remaining at 1 h, 5 µM [3] | remaining at 1 h, 5 µM [4] | further results |
| --- | --- | --- | --- | --- | --- |
| CC(O[C@H]1CC[C@]2(CC1)COC(C)(C)C2)c1nc(-c2ccc(CC(=O)N(C)C)c(F)c2)no1 (mixture of isomers) | 131% | 69 nM |  |  |  |
| C[C@@H](O[C@H]1CC[C@]2(CC1)COC(C)(C)C2)c1nc(-c2cc(F)c(CS(C)(=O)=O)cc2F)no1 | 118% | 64 nM |  |  |  |
| CC(O[C@H]1CC[C@]2(CCCCO2)CC1)c1nc(-c2ccc(CS(C)(=O)=O)c(F)c2)no1 (stereo partly specified) | 112% | 86 nM | 64% | 39% |  |
| C[C@@H](O[C@H]1CC[C@]2(CCC(F)(F)CO2)CC1)c1nc(-c2cc(F)c(CS(C)(=O)=O)c(F)c2)no1 | 112% | 6 nM | 98% | 98% | Activity [5]: Non-Toxic; IC50 [6]: > 50 µM; IC50 [7]: > 50 µM; Activity [8]: Active; IC50 [9]: > 50 µM; Activity [10]: 10%; half-life [11]: 306 min; IC50 [12]: > 50 µM; IC50 [13]: > 50 µM; Activity [14]: Non-Toxic; IC50 [15]: > 50 µM; Vd [16]: 3.5 L/kg; Activity [17]: Active; MRT [18]: 6.4 h; clearance [19]: 8.33 mL/min/kg; Activity [20]: 12%; bioavailability [21]: 43% |
| CC(O[C@H]1CC[C@@]2(CC1)CC(C)(C)CCO2)c1nc(-c2ccc(CS(C)(=O)=O)c(F)c2)no1 (stereo partly specified) | 113% | 29 nM | 53% | 0% |  |
| CC1(C)C[C@]2(CC[C@H](OCc3nc(-c4ccc(S(C)(=O)=O)c(F)c4)no3)CC2)CO1 | 103% | 261 nM |  |  |  |
| C[C@@H](O[C@H]1CC[C@]2(CC1)COC(C)(C)C2)c1nc(-c2ccc(CS(C)(=O)=O)c(F)c2F)no1 | 77% | 301 nM |  |  |  |
| CC(O[C@H]1CC[C@]2(CC1)COC(C)(C)C2)c1nc(-c2ccc(C(=O)N(C)C)c(F)c2)no1 (mixture of isomers) | 86% | 2460 nM |  |  |  |
| C[C@@H](O[C@H]1CC[C@@]2(CC1)CC(F)(F)CCO2)c1nc(-c2cc(F)c(CS(C)(=O)=O)c(F)c2)no1 | 106% | 27 nM | 91% | 97% |  |
| C[C@@H](O[C@H]1CC[C@]2(CC1)COC(C)(C)C2)c1nc(-c2ccc(CS(C)(=O)=O)c(F)c2)no1 | 106% | 27 nM |  |  |  |
| CC(O[C@H]1CC[C@]2(CC1)COC(C)(C)C2)c1nc(-c2ccc(CS(C)(=O)=O)c(F)c2)no1 (mixture of isomers) | 130% | 44 nM | 86% | 62% |  |
| C[C@@H](O[C@H]1CC[C@]2(CC1)COC(C)(C)C2)c1nc(-c2cc(F)c(CS(C)(=O)=O)c(F)c2)no1 | 109% | 5 nM | 83% | 65% | fraction unbound [22]: 0.06; fraction unbound [23]: 0.035 |
| C[C@@H](O[C@H]1CC[C@@]2(CC1)CC(F)(F)CO2)c1nc(-c2cc(F)c(CS(C)(=O)=O)c(F)c2)no1 | 116% | 7 nM | 85% | 83% |  |
| CC(O[C@H]1CC[C@]2(CCCO2)CC1)c1nc(-c2ccc(CS(C)(=O)=O)c(F)c2)no1 (stereo partly specified) | 114% | 720 nM | 54% | 49% |  |
| CC(O[C@H]1CC[C@]2(CC1)COC(C)(C)C2)c1nc(-c2ccc(CS(C)(=O)=O)cc2)no1 (mixture of isomers) | 120% | 426 nM |  |  |  |
| CC(O[C@H]1CC[C@]2(CCC(C)(C)CO2)CC1)c1nc(-c2ccc(CS(C)(=O)=O)c(F)c2)no1 (stereo partly specified) | 109% | 25 nM | 56% | 0% |  |
| C[C@H](O[C@H]1CC[C@]2(CC1)COC(C)(C)C2)c1nc(-c2ccc(CS(C)(=O)=O)c(F)c2)no1 | 106% | 430 nM |  |  |  |
| CC(O[C@H]1CC[C@]2(CC1)COC(C)(C)C2)c1nc(-c2ccc(S(C)(=O)=O)c(F)c2)no1 (mixture of isomers) | 109% |  |  |  |  |
| CC(O[C@H]1CC[C@@]2(CC1)CC(C)(C)CO2)c1nc(-c2ccc(CS(C)(=O)=O)c(F)c2)no1 (stereo partly specified) | 115% | 31 nM | 55% | 15% |  |
